Measured values published in ChEMBL document CHEMBL1127431, “Cholinergic agents structurally related to furtrethonium. 2. Synthesis and antimuscarinic activity of a series of N-[5-[(1'-substituted-acetoxy) methyl]-2-furfuryl]dialkylamines” (J Med Chem, 1994).

Assays:
[1] = biological target: Muscarinic acetylcholine receptor M3 (Rattus norvegicus) (UniProt P08483); assay: In vitro antimuscarinic activity against the M3 muscarinic receptor subtype in rat ileum; type: tissue-based
Outline: (§1)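 Rat longitudinal ileum segments (~2 cm), fasted overnight, isotonic recording at 0.5 g resting tension; 30–45 min equilibration. Cumulative furtrethonium curves in 0.5 log-unit increments, repeated until two matched, then final curve after ≥30 min with test compound. E50 by four-parameter logistic fit; pKb = log(DR−1) − log[B], mean ± SE.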

[2] = biological target: Muscarinic acetylcholine receptor M3 (Rattus norvegicus) (UniProt P08483); assay: In vitro antimuscarinic activity against the M3 muscarinic receptor subtype in rat bladder
Outline: as §1, with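 “Rat urinary detrusor strips (extratrigonal, 1 cm × 2 mm),” for “Rat longitudinal ileum segments (~2 cm),”, “at 1” for “at 0.5”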

[3] = biological target: T1, Muscarinic acetylcholine receptor M2 (Homo sapiens) (UniProt P08172); assay: In vitro antimuscarinic activity against the M2 muscarinic receptor subtype in guinea pig atria; conditions: Cavia porcellus; target entry is the homologue from another species
T1 sequence (whole entry): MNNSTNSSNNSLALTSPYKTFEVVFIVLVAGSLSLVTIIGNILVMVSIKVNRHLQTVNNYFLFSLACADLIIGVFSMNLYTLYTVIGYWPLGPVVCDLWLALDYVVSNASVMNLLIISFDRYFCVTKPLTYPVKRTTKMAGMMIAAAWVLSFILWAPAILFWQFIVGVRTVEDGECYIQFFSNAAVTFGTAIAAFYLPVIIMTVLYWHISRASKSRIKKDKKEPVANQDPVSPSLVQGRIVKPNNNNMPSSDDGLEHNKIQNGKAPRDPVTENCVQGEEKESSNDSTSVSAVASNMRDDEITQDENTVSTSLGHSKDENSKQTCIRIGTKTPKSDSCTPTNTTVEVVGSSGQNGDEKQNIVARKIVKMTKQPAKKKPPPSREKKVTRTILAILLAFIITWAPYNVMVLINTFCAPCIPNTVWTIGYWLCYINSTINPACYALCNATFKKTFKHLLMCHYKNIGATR
Outline: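 Guinea pig atria (both), fasted overnight, resting tension 1 g, force recorded; 30–45 min equilibration. Cumulative carbachol curves in 0.25 log-unit increments, repeated until two matched, then final curve after ≥30 min with test compound. E50 from four-parameter logistic fit; pKb = log(DR−1) − log[B], mean ± SE.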

Chain of Muscarinic acetylcholine receptor M3 (Rattus norvegicus) (P08483 whole entry, looked up): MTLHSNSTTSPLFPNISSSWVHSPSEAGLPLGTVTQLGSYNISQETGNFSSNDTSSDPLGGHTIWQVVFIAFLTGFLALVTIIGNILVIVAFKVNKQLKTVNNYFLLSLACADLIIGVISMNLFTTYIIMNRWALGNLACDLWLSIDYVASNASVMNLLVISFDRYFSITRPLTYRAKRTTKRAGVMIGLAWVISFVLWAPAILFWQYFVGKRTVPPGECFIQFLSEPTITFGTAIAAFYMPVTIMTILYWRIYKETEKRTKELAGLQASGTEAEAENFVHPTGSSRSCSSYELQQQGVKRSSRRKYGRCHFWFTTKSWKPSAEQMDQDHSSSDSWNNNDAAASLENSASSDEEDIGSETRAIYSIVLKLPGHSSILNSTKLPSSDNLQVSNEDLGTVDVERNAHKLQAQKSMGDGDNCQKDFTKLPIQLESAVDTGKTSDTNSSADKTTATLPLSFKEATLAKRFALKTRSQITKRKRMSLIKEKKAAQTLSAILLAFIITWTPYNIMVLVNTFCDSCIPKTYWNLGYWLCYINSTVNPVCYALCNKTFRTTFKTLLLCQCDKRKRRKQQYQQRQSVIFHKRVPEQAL

Structure (SMILES)	pKb [1]	pKb [2]	pKb [3]
CN(C)Cc1ccc(COC(=O)C2c3ccccc3Oc3ccccc32)o1	7.1	6.6	6.5
CC(C)N(C)Cc1ccc(COC(=O)C(c2ccccc2)C2CCCCC2)o1 (stereo not given)	7	6.7	5
CN(C)Cc1ccc(COC(=O)C(c2ccccc2)C2CCCCC2)o1 (stereo not given)	7.3	7.2	5.9
O=C(OCc1ccc(CN2CCCCC2)o1)C(c1ccccc1)c1ccccc1	6	6.2	< 5
CN(Cc1ccccc1)Cc1ccc(COC(=O)C(c2ccccc2)C2CCCCC2)o1 (stereo not given)	< 5	< 5	< 5
CCCCCN(C)Cc1ccc(COC(=O)C(c2ccccc2)C2CCCCC2)o1 (stereo not given)	6.9	< 5	< 5
O=C(OCc1ccc(CN2CCCCC2)o1)C(c1ccccc1)C1CCCCC1 (stereo not given)	6.3	5.3	< 5
CN(C)Cc1ccc(COC(=O)C(O)(C2CCCCC2)C2CCCCC2)o1	7.1	7.2	< 5
CN(C)Cc1ccc(COC(=O)C2c3ccccc3-c3ccccc32)o1	5.8	5.6	4.8
O=C(OCc1ccc(CN2CCOCC2)o1)C(c1ccccc1)C1CCCCC1 (stereo not given)	5.5	5.7	< 5
CCCN(C)Cc1ccc(COC(=O)C(c2ccccc2)C2CCCCC2)o1 (stereo not given)	6.8	6	< 5
CCN(CC)Cc1ccc(COC(=O)C(c2ccccc2)C2CCCCC2)o1 (stereo not given)	6.7	6	< 5
CN(C)Cc1ccc(COC(=O)C(c2ccccc2)c2ccccc2)o1	6.5	6.5	5.9
O=C(OCc1ccc(CN2CCC(O)CC2)o1)C(c1ccccc1)C1CCCCC1 (stereo not given)	6.5	6	< 5
CN(Cc1ccc(COC(=O)C(c2ccccc2)C2CCCCC2)o1)C1CCCCC1 (stereo not given)	6.5	< 5	< 4.5
